In ChEMBL document CHEMBL1129345, “Synthesis and potent anti-HIV-1 activity of novel 6-benzyluracil analogues of 1-[(2-hydroxyethoxy)methyl]-6-(phenylthio)thymine” (1996):

What was measured:
Assay type in all cases: functional
[1] = tested on: Human immunodeficiency virus 1; assay: Effective dose of compound required to inhibit 50% of HIV-1 antigen production in MT-4 cultures.; settings: read-out: ED50 (the source's name)
How it was run: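 MT-4 cells were infected with HIV-1 HTLV-IIIB (0.005 MOI) for 2 h and washed. They were then added 1:10 to uninfected MT-4 cells preincubated with compound for 2 h in RPMI 1640 with 10% heat-inactivated FCS. Cultures were kept with compound for 6 days, and supernatant HIV-1 antigen was measured by ELISA. ED50 (50% antigen reduction) is the mean of three independent determinations.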

[2] = tested on: MT4; assay: Cytotoxic dose required to reduce the proliferation of normal uninfected MT-4 cells; settings: Homo sapiens, read-out: CD50 (the source's name)
How it was run: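 Proliferation of uninfected MT-4 cells measured by MTT assay over a range of compound concentrations. A 30% inhibition of growth versus control cultures was counted as significant. CD50 is the concentration giving 50% reduction in proliferation, reported as the mean of three independent determinations.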

[3] = tested on: MT4; assay: Selectivity index is the ratio between CD50 and ED50
How it was run: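 Selectivity index computed as CD50 (MTT proliferation assay in uninfected MT-4 cells) divided by ED50 (HIV-1 antigen ELISA in HTLV-IIIB-infected MT-4 cultures, 6 days). Both values are means of three independent determinations.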

Compound | EC50 [1] [µM] | CC50 [2] [µM] | SI [3]
CCOCn1c(Cc2ccccc2)c(CC)c(=O)[nH]c1=O | 0.041 | – | –
CCSCn1c(Cc2ccccc2)c(C(C)C)c(=O)[nH]c1=O | 0.006 | 37 | 6200
CCOCn1c(Cc2ccccc2)c(C(C)C)c(=O)[nH]c1=O [EMIVIRINE] | 0.005 | 141 | 28000
CCSCn1c(Cc2ccccc2)c(CC)c(=O)[nH]c1=O | 0.04 | 37 | 925
CCc1c(Cc2cc(C)cc(C)c2)n(C(C)OC)c(=O)[nH]c1=O (stereo not drawn) | 2 | 100 | 50
CCOC(CC)n1c(Cc2cc(C)cc(C)c2)c(CC)c(=O)[nH]c1=O (stereo not drawn) | 15 | 130 | 8.7
CCSCn1c(Cc2cc(C)cc(C)c2)c(CC)c(=O)[nH]c1=O | 0.004 | 68 | 17000
CSCn1c(Cc2ccccc2)c(C(C)C)c(=O)[nH]c1=O | 0.02 | 37 | 1850
CCc1c(Cc2ccccc2)n([C@@H]2CC[C@@H](CO)O2)c(=O)[nH]c1=O | 0.5 | 1 | 2
CCOCn1c(Cc2cc(C)cc(C)c2)c(CC)c(=O)[nH]c1=O | 0.004 | 100 | 25000
CCc1c(Cc2ccccc2)n(CSC)c(=O)[nH]c1=O | 0.002 | 32 | 16000
CCOC(C)n1c(Cc2ccccc2)c(CC)c(=O)[nH]c1=O (stereo not drawn) | > 100 | – | –
CCc1c(Cc2ccccc2)n(C(C)OCCO)c(=O)[nH]c1=O (stereo not drawn) | > 100 | – | –
Cc1cn([C@H]2C[C@H](N=[N+]=[N-])[C@@H](CO)O2)c(=O)[nH]c1=O [ZIDOVUDINE] | 0.04 | 52 | 1300
CCc1c(Cc2cc(C)cc(C)c2)n(CSC)c(=O)[nH]c1=O | 0.05 | 52 | 1040
CCc1c(Cc2ccccc2)n([C@H]2CC[C@@H](CO)O2)c(=O)[nH]c1=O | 37 | 52 | 1.4
CCc1c(Cc2ccccc2)n(C(C)OC)c(=O)[nH]c1=O (stereo not drawn) | > 100 | – | –
